{"source": "paper PMC4979564", "about": "(JCI insight, 2016)", "key": {"CB1R [1]": {"target": "T1, CB1R (Mus musculus, UniProt P47746)", "T1 sequence (P47746 whole entry)": "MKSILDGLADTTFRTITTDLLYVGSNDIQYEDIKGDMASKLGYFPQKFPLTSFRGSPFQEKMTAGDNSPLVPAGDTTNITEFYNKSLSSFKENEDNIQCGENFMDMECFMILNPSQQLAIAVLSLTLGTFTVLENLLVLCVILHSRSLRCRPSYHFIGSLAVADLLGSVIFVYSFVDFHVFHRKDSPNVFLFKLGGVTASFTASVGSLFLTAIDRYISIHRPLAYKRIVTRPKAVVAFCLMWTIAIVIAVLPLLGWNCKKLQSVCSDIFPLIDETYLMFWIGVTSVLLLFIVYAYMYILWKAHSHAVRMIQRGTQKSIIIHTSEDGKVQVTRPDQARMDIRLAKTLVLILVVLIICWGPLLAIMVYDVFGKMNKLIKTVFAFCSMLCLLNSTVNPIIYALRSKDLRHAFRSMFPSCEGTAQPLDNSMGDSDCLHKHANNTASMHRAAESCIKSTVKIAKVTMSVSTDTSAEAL", "experiment": "Upper GI motility assay", "format": "in vivo"}, "anxiety-like behavior": {"system": "anxiety-like behavior", "experiment": "Elevated plus-maze test", "format": "in vivo, mouse"}, "iNOS": {"target": "iNOS (Mus musculus, UniProt P29477)", "format": "cell-based", "conditions": "for concentration range of concentration-dependent inhibition of iNOS activity: extracts of RAW 264.7 macrophages treated with LPS + γ-interferon", "summary_of_the_method": "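RAW 264.7 mouse macrophages (100,000 cells/well) primed 24 h with LPS (50 ng/ml) plus γ-interferon (10 ng/ml) to induce iNOS. Test compound was then added for 1 h. Activity was read with a fluorimetric cell-associated NOS detection kit per supplier's protocol. Diphenylene iodonium (1 mM) served as positive control. One-way ANOVA with Dunnett's test against LPS+γ-interferon control.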"}, "[2]": {"experiment": "Liver microsomal stability assay", "format": "in vitro ADME", "conditions": "mouse, rat, or human liver microsomes, 1 hour at 37°C"}, "hERG": {"target": "hERG (Homo sapiens, UniProt Q12809)", "sequence (Q12809 whole entry)": "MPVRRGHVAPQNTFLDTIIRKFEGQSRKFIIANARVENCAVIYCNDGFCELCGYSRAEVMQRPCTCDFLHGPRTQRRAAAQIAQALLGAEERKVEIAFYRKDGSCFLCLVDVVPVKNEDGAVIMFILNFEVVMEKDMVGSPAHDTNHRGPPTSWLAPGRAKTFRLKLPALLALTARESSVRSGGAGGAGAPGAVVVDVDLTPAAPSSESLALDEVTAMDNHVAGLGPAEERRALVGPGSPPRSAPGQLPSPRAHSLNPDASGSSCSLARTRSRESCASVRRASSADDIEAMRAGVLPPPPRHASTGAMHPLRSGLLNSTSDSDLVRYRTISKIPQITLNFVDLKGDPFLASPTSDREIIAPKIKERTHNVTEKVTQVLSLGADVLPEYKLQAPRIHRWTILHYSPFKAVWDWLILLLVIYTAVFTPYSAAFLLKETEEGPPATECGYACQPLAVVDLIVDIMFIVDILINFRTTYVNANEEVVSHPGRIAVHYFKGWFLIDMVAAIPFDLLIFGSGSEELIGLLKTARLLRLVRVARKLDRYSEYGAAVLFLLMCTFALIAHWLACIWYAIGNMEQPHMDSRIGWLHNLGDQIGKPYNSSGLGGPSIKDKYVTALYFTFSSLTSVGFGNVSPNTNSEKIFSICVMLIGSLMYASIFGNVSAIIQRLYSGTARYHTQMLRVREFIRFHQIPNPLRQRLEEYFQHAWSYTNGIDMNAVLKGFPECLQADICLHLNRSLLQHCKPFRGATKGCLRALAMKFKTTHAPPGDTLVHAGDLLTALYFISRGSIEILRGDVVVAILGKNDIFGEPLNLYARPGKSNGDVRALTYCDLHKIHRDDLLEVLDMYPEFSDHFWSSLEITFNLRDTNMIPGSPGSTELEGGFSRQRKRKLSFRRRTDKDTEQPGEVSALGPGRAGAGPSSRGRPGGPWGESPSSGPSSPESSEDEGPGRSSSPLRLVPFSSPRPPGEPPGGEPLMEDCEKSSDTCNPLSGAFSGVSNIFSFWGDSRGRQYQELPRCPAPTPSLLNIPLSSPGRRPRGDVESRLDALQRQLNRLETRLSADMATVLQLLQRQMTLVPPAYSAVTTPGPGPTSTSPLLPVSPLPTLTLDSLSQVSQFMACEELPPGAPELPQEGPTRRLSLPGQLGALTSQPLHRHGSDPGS", "experiment": "hERG K+ current inhibition", "format": "biochemical", "conditions": "read-out: IC50 for inhibition of the K+ current mediated by hERG; in vitro"}, "[3]": {"experiment": "Plasma ALT and AST after 28-day chronic oral administration", "format": "in vivo, mouse", "conditions": "for plasma ALT / plasma AST: 28-day chronic oral", "summary_of_the_method": "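Mice received test compound by daily oral gavage. Blood was collected at sacrifice, and serum ALT and AST were measured on an automated clinical chemistry analyzer.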"}, "[4]": {"system": "CCl4-induced liver fibrosis", "experiment": "CCl4-induced liver fibrosis", "format": "in vivo, mouse", "conditions": "3 mg/kg/d for 4 weeks with CCl4 twice weekly"}, "[5]": {"experiment": "Tissue distribution by LC-MS/MS after oral dosing", "format": "in vivo, mouse"}, "[6]": {"experiment": "2-strain Ames test for in vitro genotoxicity", "conditions": "up to 125 μg/ml"}, "recombinant bovine eNOS": {"target": "recombinant bovine eNOS (Bos taurus, UniProt P29473)", "experiment": "Radioisotopic eNOS activity assay", "format": "biochemical", "conditions": "recombinant eNOS enzyme", "summary_of_the_method": "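Recombinant bovine eNOS was incubated with test compound. Activity was taken as the rate of conversion of [3H]L-arginine to [3H]L-citrulline, using a radioisotopic NOS assay kit per supplier's instructions. L-NNA (100 μM) served as positive control. One-way ANOVA with Dunnett's test.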"}, "CB1R [7]": {"target": "T1, CB1R", "experiment": "[35S]GTPγS-binding assay", "format": "biochemical", "conditions": "no agonist"}, "Pharmacokinetics in mice": {"experiment": "Pharmacokinetics in mice", "format": "in vivo, mouse", "conditions": "oral"}, "κ opioid receptor": {"system": "κ opioid receptor", "experiment": "Safety screen", "format": "binding", "conditions": "1 μM"}, "[8]": {"experiment": "Pharmacokinetics in Sprague-Dawley rats", "format": "in vivo, rat"}, "[9]": {"system": "BDL-induced liver fibrosis", "experiment": "Bile duct ligation", "format": "in vivo, mouse", "conditions": "for progression of established BDL-induced liver fibrosis: treatment started on day 6 after BDL; for gene expression of fibrosis markers collagen-1, Tgfβ1, αSma, Timp1: wild-type mice with BDL"}, "CB2R": {"system": "CB2R", "conditions": "binding, CHO-K1 membranes"}, "CB1R [10]": {"target": "T1, CB1R", "experiment": "Brain CB1R occupancy by CB1R PET", "format": "in vivo", "conditions": "acute or chronic treatment, 3–30 mg/kg"}, "CB1R [11]": {"target": "CB1R (Homo sapiens, UniProt P21554)", "sequence (P21554 whole entry)": "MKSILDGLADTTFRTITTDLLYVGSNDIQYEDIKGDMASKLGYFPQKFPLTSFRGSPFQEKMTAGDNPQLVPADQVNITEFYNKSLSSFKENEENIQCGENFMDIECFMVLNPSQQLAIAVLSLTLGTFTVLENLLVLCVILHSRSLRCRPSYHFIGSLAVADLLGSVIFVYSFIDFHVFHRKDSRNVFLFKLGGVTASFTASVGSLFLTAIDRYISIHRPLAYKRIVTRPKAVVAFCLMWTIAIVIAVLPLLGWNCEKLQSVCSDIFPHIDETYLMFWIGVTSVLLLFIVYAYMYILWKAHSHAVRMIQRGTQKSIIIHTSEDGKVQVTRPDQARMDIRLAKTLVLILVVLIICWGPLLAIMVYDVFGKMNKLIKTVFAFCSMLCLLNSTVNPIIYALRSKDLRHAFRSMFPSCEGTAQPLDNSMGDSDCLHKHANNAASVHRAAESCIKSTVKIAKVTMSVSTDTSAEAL", "experiment": "Safety screen", "format": "binding", "conditions": "1 μM"}, "Caco-2": {"system": "Caco-2", "experiment": "Caco-2 permeability assay", "format": "in vitro ADME"}}}
{"smiles": "C/C(N)=N\\C(=N/S(=O)(=O)c1ccc(C(F)(F)F)cc1)N1C[C@H](c2ccccc2)C(c2ccc(Cl)cc2)=N1", "note": "[MRI-1867]", "values": [{"measurement": "reversal of inhibition of upper GI motility caused by CB1R agonist arachidonoyl 2-chloroethylamide", "setting": "CB1R [1]; 10 mg/kg agonist", "result": "dose-dependently reversed"}, {"measurement": "upper GI motility (inverse agonism)", "setting": "CB1R [1]; oral doses of 3–10 mg/kg, control mice, no effect in CBr1−/− mice", "result": "significantly increased upper GI motility"}, {"measurement": "anxiety-like behavior in the elevated plus maze", "setting": "anxiety-like behavior; doses up to 30 mg/kg", "result": "did not induce anxiety-like behavior"}, {"measurement": "concentration range of concentration-dependent inhibition of iNOS activity", "setting": "iNOS", "result": "1 to 10", "unit": "µM"}, {"measurement": "compound remaining unmetabolized", "setting": "[2]", "result": "46%–62%"}, {"measurement": "IC50", "setting": "hERG", "result": 5.1, "unit": "µM"}, {"measurement": "hepatotoxicity", "setting": "[3]; 28-day chronic oral doses of 3 or 30 mg/kg", "result": "no hepatotoxicity"}, {"measurement": "plasma ALT", "setting": "[3]; 3 mg/kg", "result": "31.8 ± 4.8", "unit": "U/l"}, {"measurement": "plasma AST", "setting": "[3]; 3 mg/kg", "result": "44.0 ± 6.1", "unit": "U/l"}, {"measurement": "plasma ALT", "setting": "[3]; 30 mg/kg", "result": "26.2 ± 3.4", "unit": "U/l"}, {"measurement": "plasma AST", "setting": "[3]; 30 mg/kg", "result": "36.2 ± 1.2", "unit": "U/l"}, {"measurement": "CCl4-induced fibrosis (Sirius red, Hyp content, fibrogenic gene expression, iNOS protein)", "setting": "[4]", "result": "attenuated significantly more"}, {"measurement": "unbound drug concentrations in the brain", "setting": "[5]; 10 times higher dose (30 mg/kg), acute or chronic oral, 1 hour after dose", "result": "0.9 to 1.2", "unit": "nM"}, {"measurement": "brain/plasma Cmax ratio", "setting": "[5]; acute or 28-day chronic oral administration, 3 mg/kg", "result": "~ 3%"}, {"measurement": "brain concentration of unbound drug", "setting": "[5]; acute or chronic oral dosing, 3 mg/kg, 1 hour after dose", "result": "0.2 to 0.3", "unit": "nM"}, {"measurement": "brain penetrance and brain CB1R occupancy in mdr1α−/− mice", "setting": "[5]; mdr1α−/− mice", "result": "marked increase"}, {"measurement": "accumulation in the liver", "setting": "[5]; oral dosing", "result": "accumulated highly in the liver"}, {"measurement": "Ames test genotoxicity", "setting": "[6]", "result": "negative"}, {"measurement": "effect on eNOS activity", "setting": "recombinant bovine eNOS", "result": "unaffected"}, {"measurement": "GTPγS binding in the absence of an agonist (inverse agonism)", "setting": "CB1R [7]", "result": "concentration-dependent decreases in GTPγS binding"}, {"measurement": "Plasma t1/2", "setting": "Pharmacokinetics in mice", "result": "~ 4 hours"}, {"measurement": "displacement at κ opioid receptor", "setting": "κ opioid receptor", "result": 61, "unit": "%"}, {"measurement": "oral bioavailability", "setting": "[8]; AUC oral gavage versus intravenous, 3 mg/kg, Sprague-Dawley rats", "result": 81, "unit": "%"}, {"measurement": "Plasma t1/2", "setting": "[8]; oral, rats", "result": "~ 4 hours"}, {"measurement": "BDL-induced increase in hepatic iNOS gene expression", "setting": "[9]; 3 mg/kg/d oral", "result": "completely prevented"}, {"measurement": "BDL-induced increase in hepatic iNOS protein (immunostaining)", "setting": "[9]; 3 mg/kg/d oral", "result": "completely prevented"}, {"measurement": "BDL-induced increase in iNOS function (hepatic iNOS enzyme activity, protein nitrosylation)", "setting": "[9]; 3 mg/kg/d oral", "result": "completely prevented"}, {"measurement": "macrophage infiltration, hepatocyte apoptosis and elevated Ccl2 after BDL", "setting": "[9]; 3 mg/kg/d oral", "result": "more effectively suppressed"}, {"measurement": "BDL-induced fibrosis in cnr1−/− mice", "setting": "[9]; cnr1−/− mice, 3 mg/kg/d oral", "result": "further attenuated"}, {"measurement": "progression of established BDL-induced liver fibrosis", "setting": "[9]; 3 mg/kg/d oral", "result": "completely arrest the progression"}, {"measurement": "gene expression of fibrosis markers collagen-1, Tgfβ1, αSma, Timp1", "setting": "[9]; 3 mg/kg/d oral", "result": "significantly reduced"}, {"measurement": "BDL-induced ductular proliferation", "setting": "[9]; wild-type mice, 3 mg/kg/d oral", "result": "attenuated significantly more effectively"}, {"measurement": "selectivity for CB1R over CB2R", "setting": "CB2R", "result": "> 500", "unit": "fold"}, {"measurement": "displacement of a CB1R PET ligand in brain", "setting": "CB1R [10]", "result": "failed to cause significant displacement"}, {"measurement": "displacement at CB1R", "setting": "CB1R [11]", "result": 93, "unit": "%"}, {"measurement": "efflux ratio", "setting": "Caco-2", "result": 2.5}]}
{"smiles": "Cc1c(C(=O)NN2CCCCC2)nn(-c2ccc(Cl)cc2Cl)c1-c1ccc(Cl)cc1", "note": "[rimonabant, reference compound]", "values": [{"measurement": "anxiety-like behavior in the elevated plus maze", "setting": "anxiety-like behavior; 3 mg/kg", "result": "caused pronounced anxiety"}, {"measurement": "inhibition of iNOS activity", "setting": "iNOS; up to 100 μM", "result": "did not inhibit iNOS"}, {"measurement": "effect on eNOS activity", "setting": "recombinant bovine eNOS", "result": "Lack of effect"}, {"measurement": "BDL-induced increase in hepatic iNOS gene expression", "setting": "[9]; 3 mg/kg/d oral", "result": "only partially reduced"}, {"measurement": "BDL-induced increase in hepatic iNOS protein (immunostaining)", "setting": "[9]; 3 mg/kg/d oral", "result": "did not affect"}, {"measurement": "BDL-induced increase in iNOS function (hepatic iNOS enzyme activity, protein nitrosylation)", "setting": "[9]; 3 mg/kg/d oral", "result": "no significant effect"}, {"measurement": "gene expression of fibrosis markers collagen-1, Tgfβ1, αSma, Timp1", "setting": "[9]; 3 mg/kg/d oral", "result": "significantly reduced"}]}
{"smiles": "CC(=N)N", "note": "[acetamidine]", "values": [{"measurement": "concentration range of concentration-dependent inhibition of iNOS activity", "setting": "iNOS", "result": "1 to 10", "unit": "µM"}, {"measurement": "effect on eNOS activity", "setting": "recombinant bovine eNOS", "result": "unaffected"}]}
{"smiles": "CC(=N)NCc1cccc(CN)c1", "note": "[1400W, reference compound]", "values": [{"measurement": "progression of established BDL-induced liver fibrosis", "setting": "[9]; 10 mg/kg daily", "result": "attenuated fibrosis to the same extent as rimonabant"}]}
